From ChEMBL document CHEMBL2150978, “Phosphorodiamidates as a promising new phosphate prodrug motif for antiviral drug discovery: application to anti-HCV agents” (J Med Chem, 2011)

Assays:
Hepatitis C virus = assay: Antiviral activity against Hepatitis C virus subtype 1b Con1 infected in human Huh7 cells assessed as inhibition of HCV replicon-encoded Renilla luciferase reporter activity after 72 hrs by HCV replicon assay; format: functional, organism-based, Hepacivirus hominis; conditions: Con1, Huh-7, 72 h
Procedure, shortened: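 Huh7 cells stably carrying a bicistronic subgenomic genotype 1b (Con1) replicon with Renilla luciferase reporter, seeded at 2 × 10⁴ cells/well the day before. Four-fold serial dilutions in growth medium, no-drug controls on each plate; 3 days at 37 °C, 5% CO₂. Luciferase reagent 20 min, then luminescence (RLU) read; EC₅₀ derived.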

[1] = Cytotoxicity against human HuH7 cells after 3 days; format: cell-based, Huh-7
Procedure, shortened: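 Huh7 replicon cells seeded at 2 × 10⁴ per well one day before dosing. Four-fold serial dilutions in growth medium, no-drug controls on each plate. Incubated 3 days at 37 °C, 5% CO₂. Viability read by CellTiter-Glo luminescence after 20 min with reagent.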

COc1nc(N)nc2c1ncn2[C@@H]1O[C@H](CO)[C@@H](O)[C@@]1(C)O [BETA-2'-C-METHYL-6-O-METHYL GUANOSINE]
EC50 (Hepatitis C virus): 4.4 µM | EC90 (Hepatitis C virus): 19.4 µM | CC50 at 72 h [1]: > 100 µM

COC(=O)[C@H](C)NP(=O)(N[C@@H](C)C(=O)OC)OC[C@H]1O[C@@H](n2cnc3c(OC)nc(N)nc32)[C@](C)(O)[C@@H]1O (mixture of isomers)
EC50 (Hepatitis C virus): 5.9 µM | EC90 (Hepatitis C virus): > 10 µM | CC50 at 72 h [1]: > 100 µM

CC[C@H](C)[C@H](NP(=O)(N[C@H](C(=O)OCc1ccccc1)[C@@H](C)CC)OC[C@H]1O[C@@H](n2cnc3c(OC)nc(N)nc32)[C@](C)(O)[C@@H]1O)C(=O)OCc1ccccc1 (mixture of isomers)
EC50 (Hepatitis C virus): 0.4 µM | EC90 (Hepatitis C virus): 1.56 µM | CC50 at 72 h [1]: 24 µM

COc1nc(N)nc2c1ncn2[C@@H]1O[C@H](COP(=O)(N[C@@H](C)C(=O)OCc2ccccc2)N[C@@H](C)C(=O)OCC(C)(C)C)[C@@H](O)[C@@]1(C)O (mixture of isomers)
EC50 (Hepatitis C virus): 0.15 µM | EC90 (Hepatitis C virus): 0.4 µM | CC50 at 72 h [1]: > 100 µM

CCCCNP(=O)(N[C@@H](C)C(=O)OCc1ccccc1)OC[C@H]1O[C@@H](n2cnc3c(OC)nc(N)nc32)[C@](C)(O)[C@@H]1O (mixture of isomers)
EC50 (Hepatitis C virus): 0.44 µM | EC90 (Hepatitis C virus): 1.68 µM | CC50 at 72 h [1]: > 100 µM

COc1nc(N)nc2c1ncn2[C@@H]1O[C@H](COP(=O)(N[C@@H](CCSC)C(=O)OCC(C)(C)C)N[C@@H](CCSC)C(=O)OCC(C)(C)C)[C@@H](O)[C@@]1(C)O (mixture of isomers)
EC50 (Hepatitis C virus): 2.22 µM | EC90 (Hepatitis C virus): 5 µM | CC50 at 72 h [1]: > 100 µM

COC(=O)[C@@H](NP(=O)(N[C@@H](C)C(=O)OCC(C)(C)C)OC[C@H]1O[C@@H](n2cnc3c(OC)nc(N)nc32)[C@](C)(O)[C@@H]1O)C(C)C (mixture of isomers)
EC50 (Hepatitis C virus): 0.17 µM | EC90 (Hepatitis C virus): 0.69 µM | CC50 at 72 h [1]: > 100 µM

COc1nc(N)nc2c1ncn2[C@@H]1O[C@H](COP(=O)(N[C@@H](Cc2ccccc2)C(=O)OCc2ccccc2)N[C@@H](Cc2ccccc2)C(=O)OCc2ccccc2)[C@@H](O)[C@@]1(C)O (mixture of isomers)
EC50 (Hepatitis C virus): 0.32 µM | EC90 (Hepatitis C virus): 1.35 µM | CC50 at 72 h [1]: 67 µM

COC(=O)[C@H](Cc1ccc(OC(C)(C)C)cc1)NP(=O)(N[C@@H](Cc1ccc(OC(C)(C)C)cc1)C(=O)OC)OC[C@H]1O[C@@H](n2cnc3c(OC)nc(N)nc32)[C@](C)(O)[C@@H]1O (mixture of isomers)
EC50 (Hepatitis C virus): 0.11 µM | EC90 (Hepatitis C virus): 0.5 µM | CC50 at 72 h [1]: 89 µM

COc1nc(N)nc2c1ncn2[C@@H]1O[C@H](COP(=O)(N[C@@H](C)C(=O)OC2CCC2)N[C@@H](C)C(=O)OC2CCC2)[C@@H](O)[C@@]1(C)O (mixture of isomers)
EC50 (Hepatitis C virus): 0.32 µM | EC90 (Hepatitis C virus): 0.8 µM | CC50 at 72 h [1]: > 100 µM

CCOc1nc(N)nc2c1ncn2[C@@H]1O[C@H](COP(=O)(N[C@@H](C)C(=O)OC2CCCCC2)N[C@@H](C)C(=O)OC2CCCCC2)[C@@H](O)[C@@]1(C)O (mixture of isomers)
EC50 (Hepatitis C virus): 0.05 µM | EC90 (Hepatitis C virus): 0.15 µM | CC50 at 72 h [1]: 69 µM

COc1nc(N)nc2c1ncn2[C@@H]1O[C@H](COP(=O)(N[C@@H](C)C(=O)OCC(C)(C)C)N[C@@H](C)C(=O)OC2CCCCC2)[C@@H](O)[C@@]1(C)O (mixture of isomers)
EC50 (Hepatitis C virus): 0.04 µM | EC90 (Hepatitis C virus): 0.15 µM | CC50 at 72 h [1]: > 100 µM

COC(=O)[C@@H]1CCCN1P(=O)(N[C@@H](C)C(=O)OCC(C)(C)C)OC[C@H]1O[C@@H](n2cnc3c(OC)nc(N)nc32)[C@](C)(O)[C@@H]1O (mixture of isomers)
EC50 (Hepatitis C virus): 0.49 µM | EC90 (Hepatitis C virus): 2.2 µM | CC50 at 72 h [1]: > 100 µM

C[C@@]1(O)[C@H](O)[C@@H](CO)O[C@H]1n1cnc2c(=O)[nH]c(N)nc21 [2'-B-METHYL-GUANOSINE]
EC50 (Hepatitis C virus): 2.2 µM | EC90 (Hepatitis C virus): 8.3 µM | CC50 at 72 h [1]: > 100 µM

CCOc1nc(N)nc2c1ncn2[C@@H]1O[C@H](COP(=O)(N[C@@H](C)C(=O)OCC(C)(C)C)N[C@@H](C)C(=O)OCC(C)(C)C)[C@@H](O)[C@@]1(C)O (mixture of isomers)
EC50 (Hepatitis C virus): 0.04 µM | EC90 (Hepatitis C virus): 0.11 µM | CC50 at 72 h [1]: 72 µM

COc1nc(N)nc2c1ncn2[C@@H]1O[C@H](COP(=O)(NCC(=O)OCC(C)(C)C)NCC(=O)OCC(C)(C)C)[C@@H](O)[C@@]1(C)O (mixture of isomers)
EC50 (Hepatitis C virus): 0.13 µM | EC90 (Hepatitis C virus): 0.6 µM | CC50 at 72 h [1]: > 100 µM

COc1nc(N)nc2c1ncn2[C@@H]1O[C@H](COP(=O)(NCc2ccccc2)N[C@@H](C)C(=O)OCC(C)(C)C)[C@@H](O)[C@@]1(C)O (mixture of isomers)
EC50 (Hepatitis C virus): 0.43 µM | EC90 (Hepatitis C virus): 1.9 µM | CC50 at 72 h [1]: > 100 µM

CC[C@H](C)[C@H](NP(=O)(N[C@H](C(=O)OC)[C@@H](C)CC)OC[C@H]1O[C@@H](n2cnc3c(OC)nc(N)nc32)[C@](C)(O)[C@@H]1O)C(=O)OC (mixture of isomers)
EC50 (Hepatitis C virus): 5.17 µM | EC90 (Hepatitis C virus): 29.5 µM | CC50 at 72 h [1]: > 100 µM

COc1nc(N)nc2c1ncn2[C@@H]1O[C@H](COP(=O)(N[C@@H](CC(C)C)C(=O)OC2CCCCC2)N[C@@H](CC(C)C)C(=O)OC2CCCCC2)[C@@H](O)[C@@]1(C)O (mixture of isomers)
EC50 (Hepatitis C virus): 0.45 µM | EC90 (Hepatitis C virus): 2 µM | CC50 at 72 h [1]: 20 µM

CCOC(=O)[C@H](C)NP(=O)(N[C@@H](C)C(=O)OCC)OC[C@H]1O[C@@H](n2cnc3c(OC)nc(N)nc32)[C@](C)(O)[C@@H]1O (mixture of isomers)
EC50 (Hepatitis C virus): 1.2 µM | EC90 (Hepatitis C virus): 4.1 µM | CC50 at 72 h [1]: > 100 µM

COc1nc(N)nc2c1ncn2[C@@H]1O[C@H](COP(=O)(N[C@@H](Cc2ccccc2)C(=O)OCC(C)(C)C)N[C@@H](Cc2ccccc2)C(=O)OCC(C)(C)C)[C@@H](O)[C@@]1(C)O (mixture of isomers)
EC50 (Hepatitis C virus): 0.05 µM | EC90 (Hepatitis C virus): 0.21 µM | CC50 at 72 h [1]: 24 µM

CC[C@H](C)[C@H](NP(=O)(N[C@H](C(=O)OCC(C)(C)C)[C@@H](C)CC)OC[C@H]1O[C@@H](n2cnc3c(OC)nc(N)nc32)[C@](C)(O)[C@@H]1O)C(=O)OCC(C)(C)C (mixture of isomers)
EC50 (Hepatitis C virus): 2.9 µM | EC90 (Hepatitis C virus): 6.3 µM | CC50 at 72 h [1]: 15 µM

CCCCNP(=O)(N[C@@H](C)C(=O)OCC(C)(C)C)OC[C@H]1O[C@@H](n2cnc3c(OC)nc(N)nc32)[C@](C)(O)[C@@H]1O (mixture of isomers)
EC50 (Hepatitis C virus): 0.41 µM | EC90 (Hepatitis C virus): 1.5 µM | CC50 at 72 h [1]: > 100 µM

COc1nc(N)nc2c1ncn2[C@@H]1O[C@H](COP(=O)(N2CCC[C@H]2C(=O)OCc2ccccc2)N2CCC[C@H]2C(=O)OCc2ccccc2)[C@@H](O)[C@@]1(C)O (mixture of isomers)
EC50 (Hepatitis C virus): 0.52 µM | EC90 (Hepatitis C virus): 1.8 µM | CC50 at 72 h [1]: > 100 µM

COc1nc(N)nc2c1ncn2[C@@H]1O[C@H](COP(=O)(NC2CC2)N[C@@H](C)C(=O)OCC(C)(C)C)[C@@H](O)[C@@]1(C)O (mixture of isomers)
EC50 (Hepatitis C virus): 0.87 µM | EC90 (Hepatitis C virus): 4.7 µM | CC50 at 72 h [1]: > 100 µM

COc1nc(N)nc2c1ncn2[C@@H]1O[C@H](COP(=O)(N[C@H](C(=O)OCC(C)(C)C)C(C)C)N[C@H](C(=O)OCC(C)(C)C)C(C)C)[C@@H](O)[C@@]1(C)O (mixture of isomers)
EC50 (Hepatitis C virus): 0.72 µM | EC90 (Hepatitis C virus): 2.5 µM | CC50 at 72 h [1]: 32 µM

COc1nc(N)nc2c1ncn2[C@@H]1O[C@H](COP(=O)(N[C@@H](C)C(=O)OCC(C)(C)C)N[C@@H](C)C(=O)OC(C)(C)C)[C@@H](O)[C@@]1(C)O (mixture of isomers)
EC50 (Hepatitis C virus): 0.15 µM | EC90 (Hepatitis C virus): 0.57 µM | CC50 at 72 h [1]: > 100 µM

COc1nc(N)nc2c1ncn2[C@@H]1O[C@H](COP(=O)(N[C@@H](C)C(=O)OC2CCCCO2)N[C@@H](C)C(=O)OC2CCCCO2)[C@@H](O)[C@@]1(C)O (mixture of isomers)
EC50 (Hepatitis C virus): 13.3 µM | EC90 (Hepatitis C virus): 29.3 µM | CC50 at 72 h [1]: > 100 µM

CCN(CC)P(=O)(N[C@@H](C)C(=O)OCC(C)(C)C)OC[C@H]1O[C@@H](n2cnc3c(OC)nc(N)nc32)[C@](C)(O)[C@@H]1O (mixture of isomers)
EC50 (Hepatitis C virus): 3.7 µM | EC90 (Hepatitis C virus): > 10 µM | CC50 at 72 h [1]: > 100 µM

COc1nc(N)nc2c1ncn2[C@@H]1O[C@H](COP(=O)(N[C@@H](C)C(=O)OCc2ccc(F)cc2F)N[C@@H](C)C(=O)OCc2ccc(F)cc2F)[C@@H](O)[C@@]1(C)O (mixture of isomers)
EC50 (Hepatitis C virus): 0.26 µM | EC90 (Hepatitis C virus): 1.07 µM | CC50 at 72 h [1]: 54 µM

CCOc1nc(N)nc2c1ncn2[C@@H]1O[C@H](COP(=O)(N[C@@H](C)C(=O)OCc2ccccc2)N[C@@H](C)C(=O)OCc2ccccc2)[C@@H](O)[C@@]1(C)O (mixture of isomers)
EC50 (Hepatitis C virus): 0.29 µM | EC90 (Hepatitis C virus): 1 µM | CC50 at 72 h [1]: 62 µM

COc1nc(N)nc2c1ncn2[C@@H]1O[C@H](COP(=O)(N[C@@H](CCSC)C(=O)OCc2ccccc2)N[C@@H](CCSC)C(=O)OCc2ccccc2)[C@@H](O)[C@@]1(C)O (mixture of isomers)
EC50 (Hepatitis C virus): 0.25 µM | EC90 (Hepatitis C virus): 0.77 µM | CC50 at 72 h [1]: > 100 µM

COc1nc(N)nc2c1ncn2[C@@H]1O[C@H](COP(=O)(N[C@@H](C)C(=O)OC2CCCCC2)N[C@@H](C)C(=O)OC2CCCC2)[C@@H](O)[C@@]1(C)O (mixture of isomers)
EC50 (Hepatitis C virus): 0.04 µM | EC90 (Hepatitis C virus): 0.16 µM | CC50 at 72 h [1]: > 100 µM

COc1nc(N)nc2c1ncn2[C@@H]1O[C@H](COP(=O)(NCCC(=O)OCc2ccccc2)NCCC(=O)OCc2ccccc2)[C@@H](O)[C@@]1(C)O (mixture of isomers)
EC50 (Hepatitis C virus): 3.8 µM | EC90 (Hepatitis C virus): > 10 µM | CC50 at 72 h [1]: > 100 µM

COC(=O)C[C@H](NP(=O)(N[C@@H](CC(=O)OC)C(=O)OC)OC[C@H]1O[C@@H](n2cnc3c(OC)nc(N)nc32)[C@](C)(O)[C@@H]1O)C(=O)OC (mixture of isomers)
EC50 (Hepatitis C virus): 10.2 µM | EC90 (Hepatitis C virus): > 40 µM | CC50 at 72 h [1]: > 100 µM

COc1nc(N)nc2c1ncn2[C@@H]1O[C@H](COP(=O)(Nc2ccccc2)N[C@@H](C)C(=O)OCC(C)(C)C)[C@@H](O)[C@@]1(C)O (mixture of isomers)
EC50 (Hepatitis C virus): 0.27 µM | EC90 (Hepatitis C virus): 0.82 µM | CC50 at 72 h [1]: > 100 µM
